The nature of this series: Toxicity liver stage against HepG2, at 10uM. Format: cell-based. The arrangement: test concentration 10 uM, cell line HepG2-A16-CD81EGFP. As to conditions: human, HepG2-A16-CD81EGFP cells; read-out: INHIBITION
In short, it runs like this: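 Uninfected HepG2-A16-CD81EGFP cells, 3 × 10^3 per well, 1536-well, plated on prespotted compound at 10 μM final, parasite-free screening media added to match infected plates; puromycin 10 μM positive, DMSO 0.5% negative; run in parallel with 48 h PbLuc assay at 37 °C, 5% CO2; viability by CellTiter-Glo luminescence, normalized to controls.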

SMILES strings stand for the structures.

Regarding `CCN(CC)S(=O)(=O)N1CC[C@H](c2ccccc2)[C@H]2NCCCC[C@H]21`, the cytotoxicity at 10 µM is -39.5%. For `CCN(CC)Cc1ccc(C(=O)N2CCCC2Cn2cc(C)cn2)o1` (centres undefined), the cytotoxicity at 10 µM is -11.4%. For `Cc1noc(C)c1CNC(=O)N1CCN(Cc2cscn2)CC1`, the cytotoxicity at 10 µM is -6.31%. With `CC(=O)NCCNC(=O)Nc1ccc(C)cc1OCc1ccccc1`, the cytotoxicity at 10 µM was 9.79%. `CCN1CCN(C(=O)C2CCOC2)c2ccccc21` (centres undefined): the cytotoxicity at 10 µM came to 2.54%. The value for `O=C(CCC1CCCCC1)NCc1nnc2ccccn12` was 3.47%; that for `Cc1cnn(CC2CCCN2C(=O)CCc2cscn2)c1` (centres undefined) was -11.9%. `CC(C)NC(=O)[C@H]1C[C@H]2NCCO[C@@H]2C1`: the cytotoxicity at 10 µM is -134%. For `CN1CCC(c2nnc(CN3CCOCC3)n2C)CC1`, the cytotoxicity at 10 µM was -1.16%. Regarding `O=C1CC(c2cccs2)c2cnn(C3CCCC3)c2N1` (centres undefined), the cytotoxicity at 10 µM amounted to 23.3%. Regarding `COCC1CN(Cc2ccc(OC)cc2)Cc2nn(C)cc21` (centres undefined), the cytotoxicity at 10 µM came out at 0.976%. As for `c1cncc(C2COC3(CCN(CC4CCOCC4)CC3)C2)c1` (centres undefined), the cytotoxicity at 10 µM is -10.4%.

In the case of `O=C1NC[C@H]2CN(Cc3ccccn3)CCN12`, the cytotoxicity at 10 µM was -2.4%. On to `O=C(NCc1ccc2c(c1)OCO2)c1ccc(N2CCCCCC2)nc1`, for which the cytotoxicity at 10 µM is -6.78%. Consider `CCOC(=O)N1CCC(NC(C)c2ccccc2-n2cccn2)CC1` (centres undefined), for which the cytotoxicity at 10 µM was -7.28%. With `CCN1CCn2c(C)cnc2C12CCN(C(=O)c1ccco1)CC2`, the cytotoxicity at 10 µM amounted to 4.56%. Regarding `COc1cc(CNCCc2cnn(C)c2)cc2c1OCO2`, the cytotoxicity at 10 µM was -9.3%. In the case of `Cc1ccc(CN(CCCN2CCOCC2)Cc2cncn2C)o1`, the cytotoxicity at 10 µM is -40.3%. As for `Cc1n[nH]cc1CNC(=O)CCCc1cccs1`, the cytotoxicity at 10 µM was -52.3%. With `Cc1ccc2nc(C3CCCN3Cc3scnc3C)[nH]c2c1` (centres undefined), the cytotoxicity at 10 µM amounted to 8.2%. As for `Cc1cccc(-n2cnc(Cl)c2C(=O)O)c1`, the cytotoxicity at 10 µM was -1.26%. With `CCN(CC)c1ccc(CNC(=O)c2cnc(C)cn2)cn1`, the cytotoxicity at 10 µM came out at 6.21%. Take `Cc1cnc(N2CCC3(CC2)CC(N(C)Cc2ccncc2)C3)nc1`: the cytotoxicity at 10 µM was 8.73%. For the compound `CNc1nccnc1C1CCN(C(C)C)CC1`, the cytotoxicity at 10 µM was -25.2%. For `c1coc(CN2CCC3(CC2)COCCN(CCN2CCCC2)C3)c1`, the cytotoxicity at 10 µM was -7.82%.

With `Cc1noc(C(C)C)c1C(=O)N1CCC(n2cccn2)CC1`, the cytotoxicity at 10 µM is -4.32%. With `COc1cccc2c1OCC(NC(=O)NCCC(N)=O)C2` (centres undefined), the cytotoxicity at 10 µM is -1.38%.

With `Cc1nc(CN2CCOCC3(CCCN(c4cnccn4)C3)C2)cs1` (centres undefined), the cytotoxicity at 10 µM is -1.81%. Regarding `CC(C1CCN(Cc2ccc(N(C)C)nc2)CC1)N1CCOCC1` (centres undefined), the cytotoxicity at 10 µM came to 6.06%. Take `CC(CN1CCCC1=O)NC(=O)c1ccc(C(F)(F)F)[nH]c1=O` (centres undefined): the cytotoxicity at 10 µM was -4.48%. The value for `CC(=O)N(C)c1nc(CN2CCN(Cc3nccn3C)CC2)cs1` was 8.82%. As for `Cc1nn(CCCNC(=O)C2CCN(S(C)(=O)=O)CC2)cc1Cl`, the cytotoxicity at 10 µM is -1.94%.

As for `Cc1ccc2nc(CN3CCCCC3CCN3CCOCC3)cn2c1` (centres undefined), the cytotoxicity at 10 µM worked out at 3.28%. The value for `O=C(NCC1(CO)CC1)c1nnn(-c2ccc(F)cc2)c1C1CC1` was -1.06%; that for `N#Cc1cc2c(=O)n(CC(O)Cc3ccccc3)ccc2[nH]c1=O` (centres undefined) was 2.86%. With `CCc1cnc(N2CC[C@H]3[C@@H]2CCC(=O)N3c2ccccc2)nc1`, the cytotoxicity at 10 µM is -6.18%. For the compound `Cc1cc(C)n(C2CCN(c3ncnc4sc5c(c34)CCNC5)C2)n1` (centres undefined), the cytotoxicity at 10 µM turned out to be 17.3%. Consider `O=C(N[C@@H]1CCN(C(=O)C2CCOCC2)C[C@H]1O)c1ccccn1`, for which the cytotoxicity at 10 µM was -2.88%. With `Cn1cccc1C(=O)N1CCc2ncnc(N3CCCC3)c2CC1`, the cytotoxicity at 10 µM was -1.31%. As for `Cc1ccc(C(=O)N2C[C@@H]3OCCN(CCN4CCCC4)[C@@H]3C2)cn1`, the cytotoxicity at 10 µM came to 2.39%. `CCCn1cc(C(=O)N2CCOC(c3nc(-c4cccs4)no3)C2)cn1` (centres undefined): the cytotoxicity at 10 µM is -4.22%. The value for `CN1CCCCC1CCC(=O)NCCCn1nccc1C1CC1` (centres undefined) was -22.9%; that for `COc1ccc(CN2C[C@@H]3COC[C@]3(COc3cccnc3)C2)cc1` was -18.4%. The value for `CCC(=O)N1CCN(C(=O)Nc2cccc(F)c2)[C@H]2CS(=O)(=O)C[C@H]21` was -46.8%; that for `CCNc1nc(-c2cccnc2)c(-c2ccnc(NS(C)(=O)=O)n2)s1` was -12.3%; that for `COc1ccccc1CC(=O)NC(C)c1nc2cccnc2n1C(C)C` (centres undefined) was -43.8%. `CCN(CCn1cccn1)C(=O)CN1C(=O)OC[C@@H]1C(C)C`: the cytotoxicity at 10 µM came out at 1.97%.

Turning to `CC(C)(C#N)c1ccccc1CN1CCC(N2CCCC2=O)CC1`, the cytotoxicity at 10 µM was 2.35%.

As to `CCS(=O)(=O)N1Cc2ccccc2CC1C(=O)OCc1c(C)noc1C` (centres undefined), the cytotoxicity at 10 µM was -9.26%.

In the case of `O=C(NCc1nncn1C1CC1)C1(c2cccc(F)c2)CCOCC1`, the cytotoxicity at 10 µM was -2.07%.

On to `COc1ccc(CN(C)[C@@H]2CN(C(=O)c3ccccc3)C[C@H]2O)cc1`, for which the cytotoxicity at 10 µM is -2.64%. For `Cn1c(Cn2ccnc2)nnc1C1CCN(C(=O)c2ccccn2)CC1`, the cytotoxicity at 10 µM is -104%. On to `O=C(NCC1CCOC1)c1cc(-c2ccccc2Cl)[nH]n1` (centres undefined), for which the cytotoxicity at 10 µM was -3.11%. As for `COc1ccc(-c2cc(C3=NC(=CN4CCN(C)CC4)NO3)[nH]n2)cc1`, the cytotoxicity at 10 µM is -17.8%. Consider `O=C([C@H]1C[C@H]2OCC[C@H]2N(Cc2cccnc2)C1)N1CCCO1`, for which the cytotoxicity at 10 µM was -2.83%. As for `CC(=O)Nc1nc(C(=O)N2CCCC2c2noc(C3CC3)n2)cs1` (centres undefined), the cytotoxicity at 10 µM was -10.5%. The value for `CC[C@H]1CN2CC[C@H]1C[C@@H]2CNCc1ccc(OC(F)(F)F)cc1` was -0.785%; that for `Cc1cccc(Nc2nccnc2C2CCCN2CC(N)=O)n1` (centres undefined) was -4.16%. Consider `N#CC1COCCN1C(=O)c1ccc2[nH]cnc2c1` (centres undefined), for which the cytotoxicity at 10 µM is -2.87%. The value for `CCN(c1ccc(C(=O)N2CCCC2c2cnn(C)c2)cn1)C(C)C` (centres undefined) was -0.607%. On to `CC(=O)N1C[C@H]2CNC[C@@]2(C(=O)NCCOc2ccccc2F)C1`, for which the cytotoxicity at 10 µM worked out at 2.8%. The value for `CN(CCOc1cccc(S(C)(=O)=O)c1)CC(F)F` was 13%; that for `CCc1[nH]ncc1C(=O)N1CCCC(n2nc(C)nc2C)C1` (centres undefined) was -6.02%; that for `Cc1cc(C)n(CC2CCCCN2C(=O)c2cnn(C)c2)n1` (centres undefined) was 6.79%. For the compound `CCn1nc(C)cc1C(=O)N1C[C@@H](CN(C)C)[C@@H](CO)C1`, the cytotoxicity at 10 µM stood at 3.3%. Turning to `CCOC(CC)C(=O)NCc1cccc(N2CCCCC2=O)c1` (centres undefined), the cytotoxicity at 10 µM was found to be 5.12%. In the case of `COc1ccccc1CN1CC[C@H]2C[C@@H](C(=O)N3CCCC3)O[C@H]2C1`, the cytotoxicity at 10 µM stood at 7.28%. Regarding `CO[C@@H]1CN(S(=O)(=O)c2cn(C)cn2)[C@@H]2CCCO[C@@H]21`, the cytotoxicity at 10 µM was -125%. With `CN(CCCC1CCCC1)C(=O)c1cc(CN2CCC(O)CC2)on1` the figure was 5.21%; with `COc1ccc2c(ccn2CCC(=O)/N=c2\[nH]nc(C3CCCO3)s2)c1` (centres undefined), -8.07%; with `CCC(CC)CN1CCC2(CCC(=O)N2OCc2ccccc2F)CC1`, 6.69%. For the compound `Cc1ccc(N(CCC#N)C(=O)CN2CCCC2c2ccsc2)cc1C` (centres undefined), the cytotoxicity at 10 µM was -11.2%. Turning to `Cc1cc(NC(=O)c2ccc(F)cc2Cl)n(C)n1`, the cytotoxicity at 10 µM is -77.5%. For `CCN1C(=O)C2(CCOCC2)c2cc(NC(=O)c3ccco3)ccc21`, the cytotoxicity at 10 µM is -10.3%. Take `CCN(CC)C1COc2c(cc(Br)c(C)c2Br)C1=O` (centres undefined): the cytotoxicity at 10 µM amounted to 5.77%. In the case of `CN1CCC(C(=O)N2CCCN(c3cccnn3)CC2)C1` (centres undefined), the cytotoxicity at 10 µM was -8.82%.

For `O=C(NCc1ccccc1Cn1ccnc1)N1CCOCC1`, the cytotoxicity at 10 µM is 0.84%. Regarding `Cc1c(Cl)cccc1S(=O)(=O)N1CCC2(CC1)OCCS2`, the cytotoxicity at 10 µM was found to be 4.19%.

As for `CN1CCc2c(CNC(=O)c3nccn3C)cncc2C1`, the cytotoxicity at 10 µM was -95.7%. The value for `COc1cc(C(C)=O)ccc1SCC(=O)Nc1ccc(C)cn1` was 4.43%; that for `CCN1CC2(CC1=O)CN(Cc1ccc(C)o1)CCN(C(=O)C(C)C)C2` (centres undefined) was 2.84%. On to `Cc1cccc(CN2C[C@@H]3CN(C(=O)c4cnccn4)C[C@@H]3C2=O)n1`, for which the cytotoxicity at 10 µM stood at 3.14%. `COCc1cccc(C(=O)N2CCCN(C(=O)OCC(C)C)CC2)c1`: the cytotoxicity at 10 µM is -10%. Consider `CCN1CCN(C(=O)c2cc(C(=O)OC)nn2-c2ccccc2)CC1`, for which the cytotoxicity at 10 µM was -13.4%. The value for `CCOc1cc(C)nc(N2CCN(C(=O)c3ccc[nH]3)CC2)n1` was -4%; that for `O=C(c1cn(Cc2ccccc2)c2ncccc12)N1CCCCC1` was 1.2%. Turning to `CCOC1CCN(C(=O)c2ccc(-n3ncc(C#N)c3N)cc2)CC1`, the cytotoxicity at 10 µM is -1.1%. Take `CC(=O)N1CCCn2nc(CNS(=O)(=O)c3cc(C)cs3)cc2C1`: the cytotoxicity at 10 µM was -9.58%. With `O=C(CO[C@@H]1CC[C@H]2[C@H]1OCCN2c1ncccn1)N1CCCC1`, the cytotoxicity at 10 µM was -7.58%. `CC(C)N(Cc1ccc(C(F)(F)F)nc1)Cc1cnn(C)c1`: the cytotoxicity at 10 µM turned out to be 1.36%. Turning to `Cn1cccc1-c1cc(C(=O)N2CCCC2c2cccnc2)[nH]n1` (centres undefined), the cytotoxicity at 10 µM is -9.32%. The value for `CC(C)=CCN1C(=O)[C@@H]2CC[C@H]1CN(Cc1cccnc1N)C2` was 12.3%. On to `CC(=O)N1N=C(c2ccco2)OC1C(=O)NCCc1ccc(O)cc1` (centres undefined), for which the cytotoxicity at 10 µM is -1.19%. `CC(Cn1cc(Br)cn1)C(=O)Nc1ccc(C(N)=O)cc1` (centres undefined): the cytotoxicity at 10 µM is -0.609%.
